According to ChEMBL document CHEMBL4732244, “A new class of α-ketoamide derivatives with potent anticancer and anti-SARS-CoV-2 activities” (Eur J Med Chem, 2021):

Key:
[1] = system: Ramos; assay: Anticancer activity against human Ramos cells assessed as cell viability measured after 72 hrs by MTT assay; format: functional, cell-based
Procedure, shortened: (§1)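 MTS growth assay after 72 h compound exposure. RPMI8226 (1×10^4/well), THP-1 and Ramos (5×10^4/well) were cultured in RPMI 1640 with 10% FBS. MGC-803, HeLa and SW480 (5×10^3/well) were cultured in DMEM with 10% FBS. All at 37 °C, 5% CO2. MTS was added for 3 h at 37 °C and OD read at 490 nm. IC50 from 7 concentrations; triplicate wells, three independent experiments.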

[2] = system: THP-1; assay: Anticancer activity against human THP-1 cells assessed as cell viability measured after 72 hrs by MTT assay; format: functional, cell-based; settings: THP-1, 72 h; procedure, shortened: as §1
[3] = system: SW480; assay: Anticancer activity against human SW480 cells assessed as cell viability measured after 72 hrs by MTT assay; format: functional, cell-based; settings: SW480, 72 h; procedure, shortened: as §1
[4] = system: RPMI-8226; assay: Anticancer activity against human RPMI8226 cells assessed as cell viability measured after 72 hrs by MTT assay; format: functional, cell-based; settings: RPMI-8226, 72 h; procedure, shortened: as §1
[5] = system: HeLa; assay: Anticancer activity against human HeLa cells assessed as cell viability measured after 72 hrs by MTT assay; format: functional, cell-based; procedure, shortened: as §1
[6] = system: MGC-803; assay: Anticancer activity against human MGC-803 cells assessed as cell viability measured after 72 hrs by MTT assay; format: functional, cell-based; settings: MGC-803, 72 h; procedure, shortened: as §1
[7] = Cytotoxicity in African green monkey Vero E6 cells assessed as reduction in cell viability after 48 hrs by Celltiter Glo luminescent assay; format: cell-based; settings: chlorocebus aethiops, vero e6, 48 h
Procedure, shortened: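 CellTiter-Glo viability: Vero E6 cells at 2 × 10^4 cells/well were exposed to serially diluted compound for 48 h. Luminescence was read 10 min after substrate addition. CC50 was derived by curve fitting.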

[8] = system: SARS-CoV-2; assay: Antiviral activity against SARS coronavirus 2 infected in Vero E6 cells assessed as plague reduction measured after 1 hr; format: functional, organism-based; settings: Severe acute respiratory syndrome coronavirus 2, Vero C1008, 1 h

| SMILES | IC50 [1] | IC50 [2] | IC50 [3] | IC50 [4] | IC50 [5] | IC50 [6] | Activity [7] | EC50 [8] |
| --- | --- | --- | --- | --- | --- | --- | --- | --- |
| COc1ccc(C[C@H](NC(=O)[C@H](C)NC(=O)c2ccc(-c3ccc(C(C)=O)cc3)o2)C(=O)N[C@@H](CC(C)C)C(=O)C(=O)Nc2ccccc2)cc1 | 428 nM | 475 nM | 2000 nM | 475 nM | 3200 nM | 1160 nM |  |  |
| CC(=O)c1cccc(NC(=O)C(=O)[C@H](CC(C)C)NC(=O)[C@H](Cc2c[nH]c3ccccc23)NC(=O)[C@H](CC(C)C)NC(=O)OCc2ccccc2)c1 | 38.4 nM | 78.1 nM | 94.2 nM | 91 nM |  | 88.8 nM |  |  |
| CCc1cccc(NC(=O)C(=O)[C@H](CC(C)C)NC(=O)[C@H](CC(C)C)NC(=O)[C@H](CC(C)C)NC(=O)OCc2ccccc2)c1 | 45.7 nM | 71.1 nM | 82.9 nM | 40.4 nM | 212 nM | 78.5 nM |  |  |
| COc1ccc(C[C@H](NC(=O)[C@H](C)NC(=O)c2ccc(-c3ccccc3)cc2)C(=O)N[C@@H](CC(C)C)C(=O)C(=O)Nc2ccccc2)cc1 | 464 nM | 568 nM | 2440 nM | 455 nM | 8700 nM | 2020 nM |  |  |
| COc1ccc(C[C@H](NC(=O)[C@H](C)NC(=O)CN2CCOCC2)C(=O)N[C@@H](Cc2ccccc2)C(=O)C(=O)Nc2ccccc2)cc1 |  |  |  |  |  |  | Non-Toxic | 1280 nM |
| COc1cc(NC(=O)C(=O)[C@H](CC(C)C)NC(=O)[C@H](CC(C)C)NC(=O)[C@H](CC(C)C)NC(=O)OCc2ccccc2)cc(OC)c1 | 26.9 nM | 70.7 nM | 72.5 nM | 37.6 nM | 120 nM | 68.5 nM |  |  |
| CC(C)C[C@H](NC(=O)OCc1ccccc1)C(=O)N[C@@H](CC(C)C)C(=O)N[C@@H](CC(C)C)C(=O)C(=O)Nc1ccccc1 | 53.6 nM | 88.1 nM | 106 nM | 67.8 nM | 288 nM | 119 nM |  |  |
